# This is a sample that favours compounds with a hit; in the whole collection about 2.2% have one here.
# STAT3 inh: IL-6 driven STAT3 reporter inhibitors, primary screen, U3A cells, luciferase, luminescence, MLSCN library | IL-6 STAT3-luciferase reporter; host cell line lacks STAT1 | actives 0.89% (n = 190,000) | inhibition, % at 5.5 µM | AID 862, 2007;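 active means inhibition above the mean inhibition across all screened compounds plus 3 SD, cut at about 44% in these data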;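 further: 0% = DMSO only wells and 100% = 100 µM nifuroxazide control wells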
# FLuc act counter: FLuc activators, initial screening, artefact control for FLuc-dependent activation tests, biochemical, ATPlite luminescence; Luciferin 4-monooxygenase (Photinus pyralis), P08659; ATPlite luciferase biochemical, 10 min; 0 = ATP-free wells, 1 = DMSO control; activation factor at 10 µM; 200,000 tested, under 10 active; AID 1027, 2008;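 active means luciferase activation factor, scaled between plate controls, of at least 2 with compound at 10 µM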
# Target sequence (P08659 whole entry, looked up): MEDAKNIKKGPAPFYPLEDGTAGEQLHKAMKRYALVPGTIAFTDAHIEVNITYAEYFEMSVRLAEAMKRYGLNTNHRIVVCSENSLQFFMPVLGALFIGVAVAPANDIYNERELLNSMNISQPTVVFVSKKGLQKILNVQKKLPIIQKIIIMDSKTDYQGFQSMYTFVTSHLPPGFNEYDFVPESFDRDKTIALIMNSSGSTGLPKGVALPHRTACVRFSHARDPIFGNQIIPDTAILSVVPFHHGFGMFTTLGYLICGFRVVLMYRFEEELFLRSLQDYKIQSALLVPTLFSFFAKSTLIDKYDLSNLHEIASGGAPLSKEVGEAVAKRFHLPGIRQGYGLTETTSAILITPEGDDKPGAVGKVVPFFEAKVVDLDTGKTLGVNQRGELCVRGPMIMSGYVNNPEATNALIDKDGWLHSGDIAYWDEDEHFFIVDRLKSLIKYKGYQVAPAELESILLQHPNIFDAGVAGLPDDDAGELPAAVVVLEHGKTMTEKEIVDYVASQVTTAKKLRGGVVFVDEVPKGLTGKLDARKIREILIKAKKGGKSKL
#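 Material: luciferase plus luciferin reagent, cell-free. Medium: PBS buffer for ATP. Also added: ATP substrate, dispensed from a 10.24 µM working solution in PBS. Doses: test compounds dosed from 2 mM stocks in 100% DMSO. Incubation: 10 min post-reagent at room temperature. Technique: light output (luminescence). Read-out basis: luminescence gain marking luciferase activators.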
# HSP90 refold inh: HSP90 inhibitors, primary screen, cell lysate, luminescence; Heat shock protein HSP 90 (rabbit reticulocyte lysate; luciferase refolding); inhibition, % at 5.6 µM; AID 1789, 2009; Rabbit reticulocyte lysate, luciferase refolding luminescence, 3 h; actives 0.91% (n = 290,000);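 active means inhibition above the screen-wide mean plus 3 SD, computed separately per campaign, cut at about 16% in these data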;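 further: 0% = DMSO wells and 100% = 60 µM geldanamycin wells; inhibitors lower the luminescence because luciferase stays unfolded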
# C8 TRAIL sens: viability loss with TRAIL in NB7+C8 cells, primary screen, TRAIL sensitizer project, cell-based, ATPlite luminescence; inhibition (viability loss, TRAIL sensitization), % at 10 µM; actives 1% (n = 360,000); AID 624354, 2012;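 active means compounds causing at least 50% loss of cell viability in the single-dose screen, relative to plate controls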
# FLuc inh counter: firefly luciferase enzyme inhibitors, primary screen, artefact control for luciferase-based inhibitor screens, biochemical, luminescence, ATPLite; Luciferin 4-monooxygenase (Photinus pyralis), P08659; 10 min; inhibition, % at 10 µM; actives 1.5% (n = 200,000); AID 1006, 2008;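 active means inhibition above about 50% when tested at 10 µM, limit read from the data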
# PPC-1+TRAIL kill: compounds killing PPC-1 cancer cells with TRAIL present, primary screen, TRAIL potentiator project, ATPLite luminescence, uHTS | PPC-1 cells + TRAIL, ATPLite viability luminescence | cell killing (% activity), % at 4 µM or 5 µM | actives 0.41% (n = 220,000);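 active means cell killing above 50% in the first pass at 4 µM, then a duplicate retest at 5 µM averaging 50% or more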;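 further: plate controls were cells with TRAIL plus DMSO for no effect and medium-only wells lacking cells for full effect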
# An asterisk follows results filed as active; nt = no result shown.
SMILES,STAT3 inh,FLuc act counter,HSP90 refold inh,C8 TRAIL sens,FLuc inh counter,PPC-1+TRAIL kill
Cn1c(/N=C/c2ccc3c(c2)OCO3)nc2ccccc21,-6.3,0.1,2.5,-4.1,90.9*,1.9
Cc1cccc(N2CCN(C(=O)c3ccccc3OCc3c(C)noc3C)CC2)c1C,nt,nt,nt,6.5,nt,nt
O=c1[nH]cnc2cc(-c3ccccc3)sc12,17.9,0.5,3.0,20.0,48.6,29.8
Cc1ccc(-n2nc3ccc(N)cc3n2)cc1,1.4,0.2,-1.1,49.2,75.5*,25.7
c1ccc(Cn2c(-c3ccco3)nc3nc4ccccc4nc32)cc1,2.9,0.9,-0.7,5.4,10.6,9.9
CCCCCCn1c(=O)n2n(c1=O)C[C@]1(OC(=O)NCc3ccccc3)CN(S(=O)(=O)c3ccc(C)cc3)C[C@]1(O)C2,nt,nt,nt,27.1,nt,nt
O=C(NO)c1cc(OCC(F)(F)F)ccc1OCC(F)(F)F,8.0,1,1.9,50.8*,0.4,-3.6
Cc1cc2ncc(-c3ccc(Cl)cc3)c(N)n2n1,-9.9,0.4,-1.7,34.9,57.7*,27.8
Fc1ccc(-c2nc(-c3cnccn3)no2)c(Cl)c1,nt,nt,4.6,60.2*,nt,48.7
O=C(NCc1ccccc1)c1c(Cl)nc(Cl)c(Cl)c1Cl,nt,nt,-4.0,93.5*,nt,nt
Cc1ccc(C(=O)N2CCN(S(=O)(=O)c3ccccc3)CC2)s1,nt,nt,nt,-3.4,nt,nt
Cc1ccccc1CNC(=O)c1ccccc1C,-0.6,1,3.3,9.4,-4.0,-10.3
O=C(COc1ccccc1)Nc1ccc(-c2nnc(-c3ccco3)o2)cc1,3.0,1,1.5,10.8,-1.0,-20.5
COc1ccc(C(=O)NCCn2cc(SCC(=O)NCc3ccco3)c3ccccc32)cc1,6.5,0.9,59.4*,-1.4,8.8,-25.2
Cc1cc(NC(=O)c2ccc(S(=O)(=O)N3CCOCC3)cc2)nc2c1c(=O)oc1ccccc12,-15.8,1,0.3,nt,2.9,5.3
Cc1ccc(Nc2nc(CSc3nnnn3-c3ccccc3)cs2)cc1,9.4,1,0.0,0.8,-4.6,-4.8
O=C1NC(c2ccccc2)=N/C1=C/c1ccco1,-2.4,0.3,0.1,23.7,72.8*,29.7
CC1=NNC(=O)/C1=C\c1cn(-c2ccccc2)nc1-c1ccc(F)cc1,15.7,1.1,4.0,86.0*,-7.8,21.6
Cc1nnc(NC(=O)c2ccc(S(=O)(=O)C(F)F)cc2)s1,nt,nt,3.6,50.4*,nt,25.7
O=C(O)CC(c1ccccc1)N1C(=O)c2cccc([N+](=O)[O-])c2C1=O (configuration not stated),nt,nt,-1.1,4.2,nt,nt
CN(C1CCCCC1)C(CNS(=O)(=O)c1ccccc1)c1ccccc1 (configuration not stated),nt,nt,-1.8,3.2,nt,nt
CCOC(=O)CN1C(=O)S/C(=C/c2cc(C)n(-c3ccccn3)c2C)C1=O,-12.9,0.7,2.4,24.1,27.2,17.9
Cc1ccnc(NC(=O)COc2ccc3c(c2)CCC3)c1,nt,nt,nt,69.8*,nt,nt
Cc1ccc(NC(=O)c2ccc(N/N=C/c3cccc(O)c3)c([N+](=O)[O-])c2)cc1,23.3,1,1.0,43.6,-0.8,53.4*
CC1CCN(c2ccc(-c3ccc(NC(=O)C(F)(F)F)cc3)nn2)CC1,nt,nt,4.4,88.6*,nt,nt
SMILES,STAT3 inh,FLuc act counter,HSP90 refold inh,C8 TRAIL sens,FLuc inh counter,PPC-1+TRAIL kill
C#CC(C)OC(=O)Nc1cnccc1C(F)(F)F (configuration not stated),nt,nt,-1.1,13.1,nt,-7.6
Nc1ccc(C#Cc2ccc3sc4ccccc4c(=O)c3c2)cc1,nt,nt,nt,16.8,nt,nt
CCc1ccc2nc(N(CCCN(C)C)C(=O)c3ccc(S(=O)(=O)N4CCc5ccccc5C4)cc3)sc2c1,nt,nt,2.1,79.5*,nt,nt
COc1ccc(/C=C/C(=O)Nc2cccc(C(C)=O)c2)cc1,5.1,0.3,-1.6,41.7,69.6*,47.9
COc1cc(C(=O)N2CCCC(C)(C(=O)NS(=O)(=O)C3CC3)C2)cc(OC)c1OC (configuration not stated),nt,nt,nt,-16.1,nt,nt
CN(C)c1ccc(CNc2nc3cc(-c4ccc(F)cc4)sc3c(=O)n2C)cc1,nt,nt,nt,20.7,nt,nt
O=C(CN1C(=O)S/C(=C\C=C\c2ccccc2)C1=O)Nc1ccccc1C(=O)O,nt,nt,5.4,15.0,nt,13.6
COc1ccc(CNc2oc(COc3ccc(Cl)cc3)nc2C#N)cc1,0.7,1.1,1.1,0.5,-8.7,-1.3
Cc1cc(=O)oc2cc(OCC(=O)OCC(=O)N(C)C3CCS(=O)(=O)C3)ccc12 (configuration not stated),nt,nt,-1.5,4.7,nt,4.7
CC(=O)C[C@@H](O)CC(=O)[C@@H]1OC(=O)CCCCCc2ccccc21,nt,nt,nt,-7.0,nt,nt
Cc1ccc2nsnc2c1NC(=O)c1cncc(Br)c1,-1.0,1,2.5,15.6,-2.9,26.9
O=C(Cc1cn2ccsc2n1)Nc1ccccn1,5.9,1,2.5,4.8,-4.3,-2.0
Cc1csc(NC(=O)c2ccc(OCC3CCCO3)cc2)n1 (configuration not stated),60.6*,0.3,15.0,53.6*,73.6*,32.2
Cc1ccc(C(=O)COC(=O)CCCC(=O)Nc2cc(C(F)(F)F)ccc2Cl)cc1C,-6.3,0.5,-1.0,4.5,54.2*,13.0
CCN1CCN(c2ccc(S(=O)(=O)N3CCOCC3)cc2NC(=O)/C=C/c2ccc([N+](=O)[O-])cc2)CC1,nt,nt,nt,53.5*,nt,nt
COc1cccc(OC)c1C(=O)Nc1cccc(-c2ccc(N3CCOCC3)nn2)c1,nt,nt,nt,72.8*,nt,nt
N#C/C(=C\c1cccs1)C(=O)Nc1nccs1,-10.0,0.3,-6.6,6.5,74.7*,21.2
O=C(O)c1cccc2c1C(=O)c1ccc(-c3ccc(OC(F)(F)F)cc3)cc1S2(=O)=O,nt,nt,nt,-1.4,nt,nt
Cc1cccc(OCc2nnc(SCC(=O)c3c(N)n(C4CC4)c(=O)[nH]c3=O)o2)c1,nt,nt,nt,0.7,nt,nt
O=c1[nH]c(/C=C/c2ccccc2Cl)nc2ccccc12,nt,nt,9.7,64.1*,nt,nt
CC1(C)N=C(N)N=C(N)N1CCCCc1ccccc1,nt,nt,nt,67.0*,nt,nt
COc1ccc(C(=O)NCCn2cc(SCC(=O)Nc3nnc(C)s3)c3ccccc32)cc1,-16.1,nt,16.6*,-1.0,nt,nt
N#Cc1ccccc1OCC(=O)Nc1ccc2c(c1)OCO2,nt,nt,nt,24.5,nt,nt
Cc1cccc(C2=N/C(=C\c3cccs3)C(=O)O2)c1,10.5,0.3,1.3,-2.8,65.0*,18.3
CN(C)/C=N/C(=S)Nc1ccc(Cl)cc1Cl,6.6,1,-3.3,-3.6,3.9,13.6
SMILES,STAT3 inh,FLuc act counter,HSP90 refold inh,C8 TRAIL sens,FLuc inh counter,PPC-1+TRAIL kill
O=c1oc2c(O)cccc2cc1-c1nc2ccccc2[nH]1,nt,nt,11.3,69.1*,nt,nt
CCC(c1nnnn1-c1ccc2c(c1)OCCO2)N1CCc2ccccc2C1 (configuration not stated),nt,nt,nt,1.2,nt,nt
CC(C)S(=O)(=O)c1csc(C(=O)Nc2ccc(F)cc2)c1N,nt,nt,5.2,32.1,nt,34.4
CNc1cnc(-c2ccccc2OC)cn1,nt,nt,nt,-4.2,nt,nt
CC(C)c1ccc(N2C(=O)CC(Sc3ncccn3)C2=O)cc1 (configuration not stated),nt,nt,-3.6,8.7,nt,nt
CCOCc1nnc(NC(=O)c2ccco2)s1,-2.7,1,6.0,3.1,-0.1,-14.0
Cn1c(/N=C/c2c[nH]c3ccccc23)nc2ccccc21,-8.1,0.1,1.5,38.0,87.8*,-6.8

# Compound activity deposited in PubChem BioAssay by several laboratories.
